# Reference: ChEMBL document CHEMBL1123674, “Synthesis and antitumor activity of fluorine-substituted 4-amino-2(1H)-pyridinones and their nucleosides. 3-Deazacytosines” (J Med Chem, 1987)
# Experiments:
# L1210 [1] = experiment: Compound was tested for percent increase in life span against L1210 lymphoid leukemia; type: functional, Mus musculus
# P388 = experiment: Compound was tested for mean survival time of treated mice in days / mean survival time of control mice x 100 against P388 lymphoid leukemia cells; Inactive; type: functional, Mus musculus
# L1210 [2] = experiment: Compound was tested for the concentration required to inhibit the growth rate of the control L1210 cells by 50%; Value ranges from 2.60-4.71; type: functional; conditions: Mus musculus, read-out: ID50 (the source's name)
# L1210 [3] = experiment: Compound was tested for its inhibitory activity against L1210 lymphoid leukemia; type: functional, cell-based; conditions: Mus musculus
# L1210 [4] = experiment: Compound was tested for mean survival time of treated mice in days / mean survival time of control mice x 100 against L1210 lymphoid leukemia cells; type: functional, Mus musculus
# Method in brief: (§1)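 CD2F1 mice in groups of six received 1 × 10⁵ L1210 lymphoid leukemia cells ip. Dosing was ip, once a day for 5 days, starting 24 h after tumor inoculation, under standard NCI protocol. %T/C = (mean survival time of treated mice in days / mean survival time of controls) × 100. Toxic deaths were excluded from the %T/C calculation.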
# L1210 [5] = experiment: Antitumor activity against L1210 lymphoid leukemia in CD2F1 mice at 100 mg/injection and measured as mean survival time of treated mice in days/mean survival time of control mice x 100 before second treatment was reported; type: functional, Mus musculus; method in brief: as §1
# L1210 [6] = experiment: Ability to inhibit growth of L1210 lymphocyte leukemia cell in culture; type: functional, cell-based; conditions: Mus musculus
# L1210 [7] = experiment: Antitumor activity against L1210 lymphoid leukemia in CD2F1 mice at 100 mg/injection and measured as mean weight change (days 5 minus 1) of treated mice minus mean weight change of control mice before second treatment was reported; type: functional, Mus musculus
# Method in brief: (§2)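 CD2F1 mice, in groups of six, were inoculated ip with 1 × 10⁵ L1210 lymphoid leukemia cells. Dosing was ip once daily for 5 days, starting 24 h after inoculation. Toxicity was scored as the mean weight change of treated mice (day 5 minus day 1) minus the mean weight change of control mice.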
# L1210 [8] = experiment: Antitumor activity against L1210 lymphoid leukemia in CD2F1 mice at 200 mg/injection and measured as mean weight change (days 5 minus 1) of treated mice minus mean weight change of control mice before first treatment was reported; type: functional, Mus musculus; method in brief: as §2
# L1210 [9] = experiment: Antitumor activity against L1210 lymphoid leukemia in CD2F1 mice at 50 mg/injection and measured as mean survival time of treated mice in days/mean survival time of control mice x 100 before first treatment was reported; type: functional, Mus musculus; method in brief: as §1
# L1210 [10] = experiment: Antitumor activity against L1210 lymphoid leukemia in CD2F1 mice at a dose of 50 mg/injection measured as difference between estimated tumor burdens before second treatment; type: functional, Mus musculus
# Method in brief: (§3)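 CD2F1 mice, in groups of six, received 1 × 10⁵ L1210 cells ip and were dosed ip once daily for 5 days from 24 h after inoculation. Net cell kill is the estimated change in tumor burden from before the first dose to just after the last. It is calculated as (T − C − Rx)/3.32Td, using the tumor doubling time observed in that test and survival after the last treatment.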
# L1210 [11] = experiment: Antitumor activity against L1210 lymphoid leukemia in CD2F1 mice at […] and measured as mean survival time of treated mice in days/mean survival time of control mice x 100 before second treatment was reported; type: functional, Mus musculus
# L1210 [12] = experiment: Antitumor activity against L1210 lymphoid leukemia in CD2F1 mice at 25 mg/injection and measured as mean weight change (days 5 minus 1) of treated mice minus mean weight change of control mice before second treatment was reported; type: functional, Mus musculus; method in brief: as §2
# L1210 [13] = experiment: Antitumor activity against L1210 lymphoid leukemia in CD2F1 mice at a dose of […] measured as difference between estimated tumor burdens before second treatment; type: functional, Mus musculus
# L1210 [14] = experiment: Antitumor activity against L1210 lymphoid leukemia in CD2F1 mice at a dose of 25 mg/injection measured as difference between estimated tumor burdens before first treatment; type: functional, Mus musculus; method in brief: as §3
# L1210 [15] = experiment: Antitumor activity against L1210 lymphoid leukemia in CD2F1 mice at a dose of 100 mg/injection and difference between estimated tumor burdens before second treatment; type: functional, Mus musculus; method in brief: as §3
# L1210 [16] = experiment: Antitumor activity against L1210 lymphoid leukemia in CD2F1 mice at 25 mg/injection and measured as mean weight change (days 5 minus 1) of treated mice minus mean weight change of control mice before first treatment was reported; type: functional, Mus musculus; method in brief: as §2
# L1210 [17] = experiment: Antitumor activity against L1210 lymphoid leukemia in CD2F1 mice at a dose of 200 mg/injection measured as difference between estimated tumor burdens before first treatment; type: functional, Mus musculus; method in brief: as §3
# L1210 [18] = experiment: Antitumor activity against L1210 lymphoid leukemia in CD2F1 mice at 50 mg/injection and measured as mean weight change (days 5 minus 1) of treated mice minus mean weight change of control mice before first treatment was reported; type: functional, Mus musculus; method in brief: as §2
# L1210 [19] = experiment: Antitumor activity against L1210 lymphoid leukemia in CD2F1 mice at a dose of 50 mg/injection measured as difference between estimated tumor burdens before first treatment; type: functional, Mus musculus; method in brief: as §3
# L1210 [20] = experiment: Antitumor activity against L1210 lymphoid leukemia in CD2F1 mice at 50 mg/injection and measured as mean weight change (days 5 minus 1) of treated mice minus mean weight change of control mice before second treatment was reported; type: functional, Mus musculus; method in brief: as §2
# L1210 [21] = experiment: Antitumor activity against L1210 lymphoid leukemia in CD2F1 mice at 100 mg/injection and measured as mean weight change (days 5 minus 1) of treated mice minus mean weight change of control mice before first treatment was reported; type: functional, Mus musculus; method in brief: as §2
# L1210 [22] = experiment: Antitumor activity against L1210 lymphoid leukemia in CD2F1 mice at 100 mg/injection and measured as mean survival time of treated mice in days/mean survival time of control mice x 100 before first treatment was reported; type: functional, Mus musculus; method in brief: as §1
# L1210 [23] = experiment: Antitumor activity against L1210 lymphoid leukemia in CD2F1 mice at 300 mg/injection and mean weight change (days 5 minus 1) of treated mice minus mean weight change of control mice before first treatment was reported; type: functional, Mus musculus; method in brief: as §2
# L1210 [24] = experiment: Antitumor activity against L1210 lymphoid leukemia in CD2F1 mice at 25 mg/injection and measured as mean survival time of treated mice in days/mean survival time of control mice x 100 before first treatment was reported; type: functional, Mus musculus; method in brief: as §1
# L1210 [25] = experiment: Antitumor activity against L1210 lymphoid leukemia in CD2F1 mice at 25 mg/injection and measured as mean survival time of treated mice in days/mean survival time of control mice x 100 before second treatment was reported; type: functional, Mus musculus; method in brief: as §1
# L1210 [26] = experiment: Antitumor activity against L1210 lymphoid leukemia in CD2F1 mice at […] and measured as mean weight change (days 5 minus 1) of treated mice minus mean weight change of control mice before second treatment was reported; type: functional, Mus musculus
# L1210 [27] = experiment: Antitumor activity against L1210 lymphoid leukemia in CD2F1 mice at 200 mg/injection and measured as mean survival time of treated mice in days/mean survival time of control mice x 100 before second treatment was reported; type: functional, Mus musculus; method in brief: as §1
# L1210 [28] = experiment: Antitumor activity against L1210 lymphoid leukemia in CD2F1 mice at 300 mg/injection and measured as mean survival time of treated mice in days/mean survival time of control mice x 100 before first treatment was reported; type: functional, Mus musculus; method in brief: as §1
# L1210 [29] = experiment: Antitumor activity against L1210 lymphoid leukemia in CD2F1 mice at a dose of 25 mg/injection measured as difference between estimated tumor burdens before second treatment; type: functional, Mus musculus; method in brief: as §3
# L1210 [30] = experiment: Antitumor activity against L1210 lymphoid leukemia in CD2F1 mice at a dose of 300 mg/injection measured as difference between estimated tumor burdens before first treatment; type: functional, Mus musculus; method in brief: as §3
# L1210 [31] = experiment: Antitumor activity against L1210 lymphoid leukemia in CD2F1 mice at a dose of 100 mg/injection measured as difference between estimated tumor burdens before first treatment; type: functional, Mus musculus; method in brief: as §3
# L1210 [32] = experiment: Antitumor activity against L1210 lymphoid leukemia in CD2F1 mice at 200 mg/injection and measured as mean survival time of treated mice in days/mean survival time of control mice x 100 before first treatment was reported; type: functional, Mus musculus; method in brief: as §1
# L1210 [33] = experiment: Antitumor activity against L1210 lymphoid leukemia in CD2F1 mice at 50 mg/injection and measured as mean survival time of treated mice in days/mean survival time of control mice x 100 before second treatment was reported; type: functional, Mus musculus; method in brief: as §1
# L1210 [34] = experiment: Antitumor activity against L1210 lymphoid leukemia in CD2F1 mice at 200 mg/injection and measured as mean weight change (days 5 minus 1) of treated mice minus mean weight change of control mice before second treatment was reported; type: functional, Mus musculus; method in brief: as §2
compound,measurement,setting,value
Nc1nc(=O)n([C@H]2C[C@H](O)[C@@H](CO)O2)cc1F,ILS,L1210 [1],>161%
Nc1ccnc(O)c1F,T/C,P388,<125%
Nc1cc(O)nc(F)c1,T/C,P388,<125%
Nc1cc(O)ncc1F,T/C,P388,<125%
Nc1c(F)c(O)nc(F)c1F,T/C,P388,<125%
same,IC50,L1210 [2],47.1 µM
NNc1nc(F)c(F)c(N)c1F,T/C,P388,<125%
same,IC50,L1210 [2],47.1 µM
Nc1c(F)cnc(F)c1F,T/C,P388,<125%
same,IC50,L1210 [2],47.1 µM
Nc1ccn([C@@H]2O[C@H](CO)[C@@H](O)[C@H]2O)c(=O)c1,IC50,L1210 [3],17.8 µM
CC(=O)Nc1ccn([C@@H]2O[C@H](COC(C)=O)[C@@H](OC(C)=O)[C@H]2OC(C)=O)c(=O)c1F,IC50,L1210 [3],12.5 µM
Nc1ccn([C@H]2C[C@H](O)[C@@H](CO)O2)c(=O)c1F,T/C,L1210 [4],<125%
Nc1c(F)cn([C@H]2C[C@H](O)[C@@H](CO)O2)c(=O)c1F,T/C,L1210 [4],<125%
C[C@@]1(n2cc(F)c(N)c(F)c2=O)C[C@H](O)[C@@H](CO)O1,T/C,L1210 [4],<125%
Nc1c(F)cnc(O)c1F,T/C,P388,<125%
same,IC50,L1210 [2],47.1 µM
Nc1c(F)cn(C2O[C@H](CO)[C@@H](O)[C@H]2O)c(=O)c1F (some centres not stated),T/C,L1210 [4],<125%
Nc1ccn(C2O[C@H](CO)[C@@H](O)[C@H]2O)c(=O)c1F (some centres not stated),T/C,L1210 [5],216%
same,IC50,L1210 [6],10.7 µM
same,BWD,L1210 [7],-1.3
same,BWD,L1210 [8],-4.8
same,T/C,L1210 [9],182%
same,Net log kill,L1210 [10],3.01
same,T/C,L1210 [11],136%
same,BWD,L1210 [12],-1
same,Net log kill,L1210 [13],-0.97
same,Net log kill,L1210 [14],1.3
same,Net log kill,L1210 [15],5.54
same,BWD,L1210 [16],-1
same,Net log kill,L1210 [17],3.91
same,BWD,L1210 [18],-1.7
same,Net log kill,L1210 [19],2.2
same,BWD,L1210 [20],-1.1
same,BWD,L1210 [21],-3
same,T/C,L1210 [22],193%
same,BWD,L1210 [23],-4.7
same,T/C,L1210 [24],169%
same,T/C,L1210 [25],157%
same,BWD,L1210 [26],-0.5
same,T/C,L1210 [27],208%
same,T/C,L1210 [28],230%
same,Net log kill,L1210 [29],0.78
same,Net log kill,L1210 [30],5.37
same,Net log kill,L1210 [31],2.93
same,T/C,L1210 [32],208%
same,T/C,L1210 [33],185%
same,BWD,L1210 [34],-3.4
Nc1ncn([C@@H]2O[C@H](CO)[C@@H](O)[C@H]2O)c(=O)n1 [AZACITIDINE],IC50,L1210 [3],0.409 µM
Nc1ccn([C@@H]2O[C@H](CO)[C@@H](O)[C@@H]2O)c(=O)n1 [CYTARABINE],ILS,L1210 [1],>161%
Nc1ncn([C@H]2C[C@H](O)[C@@H](CO)O2)c(=O)n1 [DECITABINE],IC50,L1210 [3],0.393 µM
Nc1ccn([C@H]2C[C@H](O)[C@@H](CO)O2)c(=O)n1 [DOXECITINE],ILS,L1210 [1],>161%
